In ChEMBL document CHEMBL1156002, “Synthesis, Raman, FT-IR, NMR spectroscopic characterization, antimicrobial activity, cytotoxicity and DNA binding of new mixed aza-oxo-thia macrocyclic compounds” (2009):
≈ marks a conversion by molar mass, not a printed value. Calls of active or inactive are those of the source. The calls are words filed in the database; no cut-off is given here.

Assays:
[1] = tested on: Escherichia coli; experiment: Antibacterial activity against Escherichia coli ATCC 11230 after 24 hrs by broth micro dilution method; assay type: functional; conditions: ATCC 11230, 24 h
[2] = tested on: Staphylococcus aureus; experiment: Antibacterial activity against Staphylococcus aureus ATCC 6538 after 24 hrs by broth micro dilution method; assay type: functional; conditions: ATCC 6538, 24 h
[3] = tested on: Klebsiella pneumoniae; experiment: Antibacterial activity against Klebsiella pneumoniae UC57 after 24 hrs by broth micro dilution method; assay type: functional; conditions: UC57, 24 h
[4] = tested on: Bacillus cereus; experiment: Antibacterial activity against Bacillus cereus ATCC 7064 after 24 hrs by broth micro dilution method; assay type: functional; conditions: ATCC 7064, 24 h
[5] = tested on: Mycolicibacterium smegmatis; experiment: Antibacterial activity against Mycobacterium smegmatis CCM 2067 after 24 hrs by broth micro dilution method; assay type: functional; conditions: CCM 2067, 24 h
[6] = tested on: Pseudomonas aeruginosa; experiment: Antibacterial activity against Pseudomonas aeruginosa ATCC 27853 after 24 hrs by broth micro dilution method; assay type: functional; conditions: ATCC 27853, 24 h
[7] = tested on: Kluyveromyces marxianus; experiment: Antifungal activity against Kluyveromyces fragilis NRRL 2415 after 24 hrs by broth micro dilution method; assay type: functional; conditions: NRRL 2415, 24 h
Outline: (§1)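 Broth microdilution was run in cation-adjusted Mueller Hinton Broth. Compounds were dissolved in DMSO at 2 mg mL^-1 and serially diluted two-fold. Yeast precultures were grown in Malt Extract Broth for 48 h. The final inoculum was about 10⁶ cfu mL^-1, and plates were incubated at 37 °C for 24 h. The MIC was read from this series.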

[8] = tested on: Hanseniaspora guilliermondii; experiment: Antifungal activity against Hanseniaspora guilliermondii DSM 3432 after 24 hrs by broth micro dilution method; assay type: functional; conditions: DSM 3432, 24 h; outline: as §1
[9] = Cytotoxicity against human 23132/87 cells assessed as cell viability at 0.1 uM after 24 hrs by MTT assay; assay type: functional; conditions: 23132-87, 24 h, read-out: Activity
Outline: (§2)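 Cells were seeded at 3.10³–5.10³ per well in RPMI 1640 with 10% FBS, 4 mM L-glutamine and penicillin/streptomycin, then held 24 h at 37 °C under 5% CO₂. Ligands (DMSO, final 0.5% v/v) were added at 0.1–100 for 24 or 48 h. MTT was added for 4 h and dissolved in 50% DMF/5% SDS. A570 was read, and cytotoxicity was calculated as 100×(OD treated/OD untreated).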

[10] = Cytotoxicity against human 23132/87 cells assessed as cell viability at 10 uM after 24 hrs by MTT assay; assay type: functional; conditions: 23132-87, 24 h, read-out: Activity; outline: as §2
[11] = Cytotoxicity against human 23132/87 cells assessed as cell viability at 0.1 uM after 48 hrs by MTT assay; assay type: functional; conditions: 23132-87, 48 h, read-out: Activity; outline: as §2
[12] = Cytotoxicity against human 23132/87 cells assessed as cell viability at 1 uM after 48 hrs by MTT assay; assay type: functional; conditions: 23132-87, 48 h, read-out: Activity; outline: as §2
[13] = Cytotoxicity against human 23132/87 cells assessed as cell viability at 100 uM after 48 hrs by MTT assay; assay type: functional; conditions: 23132-87, 48 h, read-out: Activity; outline: as §2
[14] = tested on: A549; experiment: Cytotoxicity against human A549 cells assessed as cell viability at 10 uM after 24 hrs by MTT assay; assay type: functional; conditions: A549, 24 h, read-out: Activity; outline: as §2
[15] = tested on: A549; experiment: Cytotoxicity against human A549 cells assessed as cell viability at 100 uM after 24 hrs by MTT assay; assay type: functional; conditions: A549, 24 h, read-out: Activity; outline: as §2
[16] = tested on: A549; experiment: Cytotoxicity against human A549 cells assessed as cell viability at 0.1 uM after 48 hrs by MTT assay; assay type: functional; conditions: A549, 48 h, read-out: Activity; outline: as §2
[17] = tested on: A549; experiment: Cytotoxicity against human A549 cells assessed as cell viability at 1 uM after 48 hrs by MTT assay; assay type: functional; conditions: A549, 48 h, read-out: Activity; outline: as §2
[18] = tested on: A549; experiment: Cytotoxicity against human A549 cells assessed as cell viability at 100 uM after 48 hrs by MTT assay; assay type: functional; conditions: A549, 48 h, read-out: Activity; outline: as §2
[19] = tested on: 23132-87; experiment: Induction of apoptosis in human 23132/87 cells assessed as DNA fragmentation at 100 uM after 24 hrs by DNA fragmentation assay; assay type: functional, cell-based
Outline: (§3)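 10 × 10⁴ cells were seeded in 6-well plates and treated with ligand for 24 h. Cells were then collected and washed in PBS, and DNA was extracted with a kit. Extracts were run on 1.5% agarose alongside a 100 bp marker, an untreated control and DMSO-treated controls, and ladders were visualized under UV.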

[20] = tested on: A549; experiment: Induction of apoptosis in human A549 cells assessed as DNA fragmentation at 100 uM after 24 hrs by DNA fragmentation assay; assay type: functional, cell-based; outline: as §3
[21] = tested on: 23132-87; experiment: Induction of apoptosis in human 23132/87 cells assessed as change in nuclear appearance at 100 uM after 24 hrs by hoechst nuclear staining; assay type: functional, cell-based
Outline: (§4)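 Cells grown in 6-well plates were treated for 24 h, washed three times in PBS and fixed in ice-cold methanol for 10 min. They were stained with Hoechst 33258 for 5 min, destained in double-distilled water for 5 min and examined by fluorescence microscopy. Untreated and DMSO-treated cells served as controls.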

[22] = tested on: A549; experiment: Induction of apoptosis in human A549 cells assessed as change in nuclear appearance at 100 uM after 24 hrs by hoechst nuclear staining; assay type: functional, cell-based; outline: as §4
[23] = tested on: Calf thymus DNA; experiment: Binding affinity to calf thymus DNA assessed as change in electromagnetic spectrum at 500 uM by UV-vis spectroscopy; assay type: nucleic-acid assay; conditions: Bos taurus
Outline: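 CT-DNA was prepared in ddH₂O and judged protein-free by an A260/A280 ratio of 1.8:1. UV–visible absorption spectra of the DNA solution were recorded without ligand and with increasing ligand amounts.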

[24] = tested on: Escherichia coli; experiment: Antibacterial activity against Escherichia coli ATCC 11230 after 24 hrs by agar disk diffusion assay; assay type: functional
Outline: (§5)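 Disk diffusion with sterile 6 mm discs loaded with DMSO solutions of the test agents and placed on inoculated agar. Bacteria were pre-grown in Nutrient Broth at 30 °C for 24 h, and plates were incubated at 35 °C for 24 h. Each plate carried a reference antibiotic disc matched to the organism, and a DMSO-only solvent control was run.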

[25] = tested on: Staphylococcus aureus; experiment: Antibacterial activity against Staphylococcus aureus ATCC 6538 after 24 hrs by agar disk diffusion assay; assay type: functional; outline: as §5
[26] = tested on: Bacillus cereus; experiment: Antibacterial activity against Bacillus cereus ATCC 7064 after 24 hrs by agar disk diffusion assay; assay type: functional; outline: as §5
[27] = tested on: Micrococcus luteus; experiment: Antibacterial activity against Micrococcus luteus La 2971 after 24 hrs by agar disk diffusion assay; assay type: functional; outline: as §5
[28] = tested on: Proteus vulgaris; experiment: Antibacterial activity against Proteus vulgaris ATCC 8427 after 24 hrs by agar disk diffusion assay; assay type: functional; outline: as §5
[29] = tested on: Mycolicibacterium smegmatis; experiment: Antibacterial activity against Mycobacterium smegmatis CCM 2067 after 24 hrs by agar disk diffusion assay; assay type: functional; outline: as §5
[30] = tested on: Pseudomonas aeruginosa; experiment: Antibacterial activity against Pseudomonas aeruginosa ATCC 27853 after 24 hrs by agar disk diffusion assay; assay type: functional; outline: as §5
[31] = tested on: Kluyveromyces marxianus; experiment: Antifungal activity against Kluyveromyces fragilis NRRL 2415 after 72 hrs by agar disk diffusion assay; assay type: functional
Outline: (§6)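 Sterile 6 mm paper discs were loaded with ligand solution freshly prepared in DMSO and placed on inoculated agar. The inoculum came from broth cultures: bacteria in Nutrient Broth at 30 °C for 24 h, yeasts in Malt Extract Broth for 48 h. Plates were incubated at 35 °C for 24 h (bacteria) or 25 °C for 72 h (yeasts). A DMSO solvent control and a reference antibiotic disc were included on each plate.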

[32] = tested on: Candida albicans; experiment: Antifungal activity against Candida albicans ATCC 10231 after 72 hrs by agar disk diffusion assay; assay type: functional; outline: as §6
[33] = tested on: Debaryomyces hansenii; experiment: Antifungal activity against Debaryomyces hansenii DSM 70238 after 72 hrs by agar disk diffusion assay; assay type: functional; outline: as §6

SMILES	MIC [1] [µg/mL]	MIC [2] [µg/mL]	MIC [3] [µg/mL]	MIC [4] [µg/mL]	MIC [5] [µg/mL]	MIC [6] [µg/mL]	MIC [7] [µg/mL]	MIC [8] [µg/mL]	viability at 0.1 µM [9] [%]	viability at 10 µM [10] [%]	viability at 0.1 µM [11] [%]	viability at 1 µM [12] [%]	viability at 100 µM [13] [%]	viability at 10 µM [14] [%]	viability at 100 µM [15] [%]	viability at 0.1 µM [16] [%]	viability at 1 µM [17] [%]	viability at 100 µM [18] [%]	Activity [19]	Activity [20]	further results
O=C1CCSCCC(=O)Nc2nc(nc(-c3ccccc3)n2)NC(=O)CCSCCC(=O)Nc2nc(nc(-c3ccccc3)n2)N1	25 (≈ 37.9 µM)	25 (≈ 37.9 µM)	12.5 (≈ 19 µM)	12.5 (≈ 19 µM)	50 (≈ 75.9 µM)	25 (≈ 37.9 µM)	6.25 (≈ 9.49 µM)	1.56 (≈ 2.37 µM)	> 86	> 86	> 86	> 86	> 86	> 86	> 86	> 86	> 86	> 86	inactive	inactive	Activity [21]: inactive; Activity [22]: inactive; Activity [23]: inactive; inhibition zone (IZ) [24]: 10 mm; inhibition zone (IZ) [25]: 10 mm; inhibition zone (IZ) [26]: 13 mm; inhibition zone (IZ) [27]: 12 mm; inhibition zone (IZ) [28]: 11 mm; inhibition zone (IZ) [29]: 9 mm; inhibition zone (IZ) [30]: 11 mm; inhibition zone (IZ) [31]: 16 mm; inhibition zone (IZ) [32]: 19 mm; inhibition zone (IZ) [33]: 18 mm
O=C1CSSCC(=O)Nc2nc(nc(-c3ccccc3)n2)NC(=O)CSSCC(=O)Nc2nc(nc(-c3ccccc3)n2)N1	25 (≈ 37.5 µM)	12.5 (≈ 18.7 µM)	6.25 (≈ 9.37 µM)	3.12 (≈ 4.69 µM)	25 (≈ 37.5 µM)	25 (≈ 37.5 µM)	1.56 (≈ 2.34 µM)	1.56 (≈ 2.34 µM)	> 86	> 86	> 86	> 86	> 86	> 86	> 86	> 86	> 86	> 86	inactive	inactive	Activity [21]: inactive; Activity [22]: inactive; Activity [23]: inactive; inhibition zone (IZ) [24]: 10 mm; inhibition zone (IZ) [25]: 14 mm; inhibition zone (IZ) [26]: 17 mm; inhibition zone (IZ) [27]: 18 mm; inhibition zone (IZ) [28]: 11 mm; inhibition zone (IZ) [29]: 10 mm; inhibition zone (IZ) [30]: 11 mm; inhibition zone (IZ) [31]: 19 mm; inhibition zone (IZ) [32]: 19 mm; inhibition zone (IZ) [33]: 21 mm
